An excerpt weighted towards active compounds, which were near 3.3% of everything screened.
5HT1E antag: antagonists of human 5-HT1E serotonin receptor. inhibition, % at 6 µM. AID 571. CHO 5-HT1E Ga15 NFAT-bla reporter, FRET, antagonist. P28566. 0.99% of 65,000 active;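 active = inhibition above a set limit, the mean inhibition across every tested compound plus 3 SD, cut at about 29% in these data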;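 note: signal is the 460 over 535 nm emission ratio of beta-lactamase substrate; 0% = agonist plus DMSO wells and 100% = wells without agonist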
5HT1a ag: agonists of human 5-HT1a serotonin receptor; P08908; CHO 5-HT1a Ga15 NFAT-bla reporter, FRET ratio; 0% basal, 100% maximal reference agonist; activation, % at 10 µM; 0.56% of 65,000 active;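 active = activation above the screen-wide mean activation plus 3 SD, cut at about 19% in these data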;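 note: 0% = DMSO wells and 100% = 5-CT at EC100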
Target sequence (P08908 whole entry, looked up): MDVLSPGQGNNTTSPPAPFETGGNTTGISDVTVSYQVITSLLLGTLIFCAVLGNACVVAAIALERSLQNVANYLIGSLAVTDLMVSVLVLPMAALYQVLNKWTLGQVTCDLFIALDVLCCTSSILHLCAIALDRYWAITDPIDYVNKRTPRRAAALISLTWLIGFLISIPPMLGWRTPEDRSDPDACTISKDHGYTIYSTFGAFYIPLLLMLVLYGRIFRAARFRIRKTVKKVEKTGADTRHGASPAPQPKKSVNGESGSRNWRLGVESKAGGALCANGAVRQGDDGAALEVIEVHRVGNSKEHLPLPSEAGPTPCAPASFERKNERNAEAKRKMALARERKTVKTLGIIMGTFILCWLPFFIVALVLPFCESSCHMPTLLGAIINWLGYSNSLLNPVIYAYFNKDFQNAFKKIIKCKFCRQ
5-HT1A blocker: antagonists of human 5-HT1a serotonin receptor. P08908. CHO 5-HT1a Ga15 NFAT-bla reporter, antagonist mode. inhibition, % at 10 µM. 0.68% of 62,000 active. AID 612;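 active = inhibition above the mean of all tested compounds plus 3 SD, cut at about 43% in these data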;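 note: receptor stimulated by 5-CT agonist at 100 nM near EC80; beta-lactamase reporter measured by ratiometric fluorescence of a cleavable substrate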
Jurkat viability: reduces viability or proliferation of Jurkat cells; Jurkat E6.1 viability, ATP luminescence, 48 h; inhibition, % at 4 µM; 1.2% of 56,000 active; AID 463;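 active = inhibition above the mean inhibition of all tested compounds plus 3 SD, cut at about 28% in these data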
HEK293 NFkB inh: lowers PMA/ionomycin-induced NF-kB signal in HEK293 cells; HEK-293 NF-kB luciferase reporter, luminescence; inhibition, % at 3 µM; 0.21% of 62,000 active; AID 465;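 active = inhibition above the mean of all tested compounds plus 3 SD, cut at about 40% in these data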;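 note: 0% = stimulated DMSO wells and 100% = 10 µM reference inhibitor 5653914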
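Reagent: PMA plus ionomycin mix as NF-kB-activating stimulus. Assay system: NF-kB luciferase reporter HEK-293 cells. Technique: luminescence from luciferase substrate reagent. Incubation: 1 h compound pre-incubation, 16 h PMA/ionomycin at 37 °C. Benchmarks: DMSO only as uninhibited control, 10 µM reference inhibitor as full inhibition. Repeats: tested once.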
5HT1E ag: agonists of human 5-HT1E serotonin receptor; P28566; CHO 5-HT1E Ga15 NFAT-bla reporter, FRET; 0% DMSO wells, 100% control agonist wells; activation, % at 6 µM; 0.69% of 65,000 active;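 active = activation above a set limit, the screen-wide mean activation plus 3 SD, cut at about 8.5% in these data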;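 note: 100% = positive control agonist at 1 µM giving full maximal response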
* hit, by the source's call.

How did COc1cc(NS(=O)(=O)c2ccc(C)cc2)c2ncccc2c1 do in these assays?
5HT1E antag: 67*; 5HT1a ag: 0; 5-HT1A blocker: 67*; Jurkat viability: 79*; HEK293 NFkB inh: 4; 5HT1E ag: 2

How did Cc1nc(NCc2ccco2)c(C#N)c2c1COC(C)(C)C2 do in these assays?
5HT1E antag: 0; 5HT1a ag: -1; 5-HT1A blocker: 1; Jurkat viability: -4; HEK293 NFkB inh: 26; 5HT1E ag: -1

Results for CC(C)OC(=O)CSc1nnc(-c2cccnc2)n1N ?
5HT1E antag: 29*; 5HT1a ag: 0; 5-HT1A blocker: 10; Jurkat viability: 0; HEK293 NFkB inh: 12; 5HT1E ag: -1

What do the screens show for `CC(=O)Oc1ccc(-c2nc(-c3cccnc3)no2)cc1`?
5HT1E antag: 1; 5HT1a ag: 0; 5-HT1A blocker: 0; Jurkat viability: -3; HEK293 NFkB inh: 6; 5HT1E ag: 0

What do the screens show for `CC(C)Cc1nnc(NC(=O)CSc2ncn[nH]2)s1`?
5HT1E antag: 2; 5HT1a ag: 112*; 5-HT1A blocker: -8; Jurkat viability: 0; HEK293 NFkB inh: 8; 5HT1E ag: 6

How did O=C(CSC1=NCCS1)Nc1ccnc2ccccc12 do in these assays?
5HT1E antag: 18; 5HT1a ag: -1; 5-HT1A blocker: 18; Jurkat viability: 29*; HEK293 NFkB inh: 36; 5HT1E ag: 1

How did COc1cccc(-c2nc(CS(=O)(=O)CC(=O)NCCCN3CCc4ccccc4C3)c(C)o2)c1 do in these assays?
5HT1E antag: -2; 5HT1a ag: 2; 5-HT1A blocker: 16; Jurkat viability: 0; HEK293 NFkB inh: 8; 5HT1E ag: -1

What do the screens show for `COCCCNc1nc2c(c(=O)n(C)c(=O)n2C)n1Cc1cccc(OC)c1`?
5HT1E antag: -4; 5HT1a ag: 4; 5HT1E ag: 0

How did COc1ccc2c(c1)c1ncnc(N3CCN(Cc4ccc5c(c4)OCO5)CC3)c1n2C do in these assays?
5HT1E antag: -6; 5HT1a ag: 3; 5-HT1A blocker: -31; Jurkat viability: 2; HEK293 NFkB inh: 11; 5HT1E ag: 0

Results for COc1ccc(CCCNC(=O)CC#N)cc1OC ?
5HT1E antag: -9; 5HT1a ag: 1; 5HT1E ag: 0

What do the screens show for `CCCCN1c2cc(C)c(O)cc2C(C(=O)OCC)C1C` (configuration not stated)?
5HT1E antag: 4; 5HT1a ag: 2; 5-HT1A blocker: 5; Jurkat viability: 7; HEK293 NFkB inh: 19; 5HT1E ag: 0

How did O=C(CSc1nccn1-c1ccc(F)cc1)Nc1ccc2c(c1)OCO2 do in these assays?
5HT1E antag: 1; 5HT1a ag: -1; 5-HT1A blocker: 12; Jurkat viability: 10; HEK293 NFkB inh: -13; 5HT1E ag: 14*

What do the screens show for `COc1ccc(OC)c(C2=Nn3c(nnc3-c3cc(OC)c(OC)c(OC)c3)SC2)c1`?
5HT1E antag: 44*; 5HT1a ag: 3; 5-HT1A blocker: 14; Jurkat viability: 4; HEK293 NFkB inh: 33; 5HT1E ag: 3

How did COC(=O)c1c(NC(=O)c2ccco2)sc(C(=O)N2CCCC2)c1C do in these assays?
5HT1E antag: 25; 5HT1a ag: 0; 5-HT1A blocker: 17; Jurkat viability: 2; HEK293 NFkB inh: 5; 5HT1E ag: 2

What do the screens show for `Cc1ccc(C(c2nnnn2C(C)(C)C)N(Cc2ccco2)Cc2cccs2)cc1` (configuration not stated)?
5HT1E antag: 0; 5HT1a ag: -2; 5-HT1A blocker: 51*; Jurkat viability: 4; HEK293 NFkB inh: 11; 5HT1E ag: 0

How did CCCOc1ccc(N2C(=O)CC(N3CCN(c4nc5ccccc5s4)CC3)C2=O)cc1 (configuration not stated) do in these assays?
5HT1E antag: -18; 5HT1a ag: 1; 5-HT1A blocker: -18; Jurkat viability: -2; HEK293 NFkB inh: 16; 5HT1E ag: 4

What do the screens show for `COc1cc2c(cc1OC)-c1cc(NC3CCCCCC3)nc(=O)n1CC2`?
5HT1E antag: 49*; 5HT1a ag: 1; 5-HT1A blocker: 13; Jurkat viability: -5; HEK293 NFkB inh: 7; 5HT1E ag: 1

Results for CCCCCOC(=O)c1[nH]c2c(c1C)C(=O)CC(c1ccco1)C2 (configuration not stated) ?
5HT1E antag: 82*; 5HT1a ag: 1; 5-HT1A blocker: 66*; Jurkat viability: 101*; HEK293 NFkB inh: 38; 5HT1E ag: -1

Results for c1ccc(CNc2ncnc3nc[nH]c23)nc1 ?
5HT1E antag: 5; 5HT1a ag: -3; 5-HT1A blocker: -2; Jurkat viability: -3; HEK293 NFkB inh: 16; 5HT1E ag: 0

How did N#Cc1c(N)nc(-c2ccccc2)nc1-c1ccccc1 do in these assays?
5HT1E antag: 30*; 5HT1a ag: -1; 5-HT1A blocker: 23; Jurkat viability: 6; HEK293 NFkB inh: 19; 5HT1E ag: 0

How did CCOC(=O)c1ccc(NC(=O)CSc2nnnn2CCCO)cc1 do in these assays?
5HT1E antag: -13; 5HT1a ag: -1; 5-HT1A blocker: 1; Jurkat viability: 12; HEK293 NFkB inh: 8; 5HT1E ag: -1

What do the screens show for `O=C(Nc1nc(-c2nc3ccccc3s2)cs1)c1ccc(S(=O)(=O)N2CCOCC2)cc1`?
5HT1E antag: -9; 5HT1a ag: -1; 5-HT1A blocker: 32; Jurkat viability: 50*; HEK293 NFkB inh: -16; 5HT1E ag: 1

How did COc1cc2c(cc1OC)C(C)N(C(=O)c1cc3ccccc3o1)CC2 (configuration not stated) do in these assays?
5HT1E antag: 17; 5HT1a ag: -4; 5-HT1A blocker: 13; Jurkat viability: 28*; HEK293 NFkB inh: 9; 5HT1E ag: -1

What do the screens show for `CCOC(=O)c1[nH]c2c(c1C)C(=O)CC(c1ccc(F)cc1)C2` (configuration not stated)?
5HT1E antag: 58*; 5HT1a ag: 2; 5-HT1A blocker: 16; Jurkat viability: 95*; HEK293 NFkB inh: 40; 5HT1E ag: 0

How did Cc1c(C)[n+](=O)c2c(n1[O-])CCC2 do in these assays?
5HT1E antag: -1; 5HT1a ag: 1; 5HT1E ag: 0

Results for COCCNc1nc2c(c(=O)n(C)c(=O)n2C)n1Cc1cccc(C)c1 ?
5HT1E antag: 0; 5HT1a ag: 1; 5-HT1A blocker: -10; Jurkat viability: 28*; HEK293 NFkB inh: 8; 5HT1E ag: 1
